# This is a sample that favours compounds with a hit; in the whole collection about 11% have one here.
# Diaph act CS = counter-screen for diaphorase-based assays: diaphorase activators and chemical reducers. hit rate 0.005% among 190,000. Diaphorase/resazurin coupled assay, resorufin fluorescence, 16 min; active compounds read high; 1 = vehicle wells, 0 = NADH-free wells. activation factor at 20 µM;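 active = diaphorase activity raised at least twofold by the compound at 20 µM; inactive = activation factor below 2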
#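 Material: Clostridium kluyveri diaphorase, purified enzyme; Quantity: enzyme 0.07 U/mL final; Medium: HEPES pH 7.4 buffer with MgCl2 and Tween 20; Dosing: single compound dose of 20 µM, 1% DMSO final; Schedule: 16 min reaction at room temperature; Measured by: red resorufin fluorescence at 544/590 nm excitation/emission.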
# G6PDH CS = L. mesenteroides G6PDH inhibition counter-screen; hit rate 0.12% among 200,000; Purified L. mesenteroides G6PDH, diaphorase/resazurin coupled fluorescence, 45 min; AID 1020; inhibition, % at 5 µM
# WT yeast gro inh = growth inhibition of WT yeast, mitochondrial fusion screen. mitochondrial fusion phenotypic screen, WT strain. inhibition, % at 10 µM. hit rate 2.1% among 190,000. AID 1362; in the data active = inhibition above about 58%; tested in S. cerevisiae
# L major viab = Leishmania major promastigote growth inhibition. Leishmania major promastigotes, resazurin fluorescence viability. inhibition, % at 10 µM. hit rate 9% among 200,000. AID 1063;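 also: promastigotes grown with compound for 44 hours at 28 °C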
# Diaph inh CS = inhibits diaphorase or chemically oxidizes, flagging diaphorase assay artifacts; diaphorase resazurin-to-resorufin fluorescence, NADH, 16 min; bacterial (C. kluyveri) enzyme, not human; inhibition, % at 20 µM; hit rate 0.69% among 190,000; AID 1217;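 active = primary screen inhibition at 20 µM above a set limit, cut at about 50% in these data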
#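 Assay system – diaphorase enzyme from Clostridium kluyveri · Amount – diaphorase 0.14 U/mL (working solution) · Times – reaction incubation of 16 min at room temperature · Controls – No-NADH positive control and DMSO neutral control · Signal – resorufin fluorescence 544/590 nm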
# Hits are given with their value; . = inactive; / = no result shown. Rule as the data show it, unless noted: active = inhibition above about 50%; inactive = the rest.
SMILES,Diaph act CS,G6PDH CS,WT yeast gro inh,L major viab,Diaph inh CS
CC(C)C(O)(CC#CCN1CCCC1)c1ccccc1 (stereo not drawn),.,.,.,54,.
CS(=O)(=O)N1CCN(CC2CC3C=CC2C3)CC1 (stereo not drawn),.,.,.,92.6,.
CCCCNc1ccccc1C(=O)OCC(=O)Nc1ccc(S(N)(=O)=O)cc1,.,.,.,78.3,.
OC(COc1ccc(C2C=CCC2)cc1)CN1CCCCC1 (stereo not drawn),.,.,.,97,.
CSCCC(NC(=O)OC(C)(C)C)C(=O)NC(C(=O)NC(CC(C)C)C(N)=O)C(C)C (stereo not drawn),.,.,.,.,.
CCc1ccc(NC(=O)N(Cc2ccco2)C(C)c2cccs2)cc1 (stereo not drawn),.,.,.,69.7,.
Cc1ccc(CN2CCN(Cc3nc(C(C)C)cs3)CC2CCO)cc1 (stereo not drawn),.,.,.,74.2,.
COc1ccc(Cl)cc1N(CC(=O)Nc1ccc2c(c1)OCO2)S(C)(=O)=O,.,.,.,.,.
Cc1ccc2cc(C(c3nnnn3C3CCCC3)N(Cc3ccccc3)Cc3ccco3)c(=O)[nH]c2c1 (stereo not drawn),.,.,.,79.7,.
COc1c(F)c(F)c(C(=O)Nc2c(C)cc(Br)cc2C)c(F)c1F,.,.,.,.,.
COc1cccc(C(=O)COc2ccccc2-c2ccccc2)c1,.,.,.,53,.
O=C(N/N=C/c1ccc(O)cc1)c1cccc(C(F)(F)F)c1,.,.,.,.,.
O=C(N/N=C1\CCCc2ccccc21)c1ccccc1[N+](=O)[O-],.,.,.,100,.
CCn1nnc(-c2ccccc2NS(=O)(=O)c2ccc(C(=O)OC)cc2)n1,.,.,.,.,.
CCCC(c1nnnn1CC(=O)OCC)N(Cc1cc2c(C)cc(C)cc2[nH]c1=O)C1CCCC1 (stereo not drawn),.,.,.,55,.
CC/C(=C/c1sc2ccccc2[n+]1CC)SC,.,.,.,91.5,.
O=C(Cn1c(C(=O)N2CCc3ccccc3C2)cc2sccc21)c1ccccc1,.,.,.,60.9,.
O=C1COc2ccc(-c3csc(=Nc4ccc(OC(F)F)cc4)n3CC3CCCO3)cc2N1 (stereo not drawn),.,.,.,99.5,.
CCN(C(=S)NC(=O)c1ccccc1Br)C1CCCCC1,.,.,.,.,.
CC(C)c1cc(NCC2CCCO2)n2c(nc3ccccc32)c1C#N (stereo not drawn),.,.,.,57,.
S=C(NCCc1ccccc1)N1CCN(Cc2ccccc2)CC1,.,.,.,57.5,.
O=C(/C=C/c1ccc(Cl)cc1)N1CCN(c2c(Cl)cccc2[N+](=O)[O-])CC1,.,.,.,.,.
Cc1ccsc1C(=O)C1CCCN(Cc2cn(C)nc2-c2ccccc2)C1 (stereo not drawn),.,.,.,.,.
COc1ccc(OC)c(N(CC(=O)Nc2ccc3c(c2)OCO3)S(=O)(=O)c2ccccc2)c1,.,.,.,100,.
Cc1cccc(N2CCN(C(=O)c3cc4c(=O)n(C)c5ccccc5c4n3C)CC2C)c1 (stereo not drawn),.,.,.,.,.
SMILES,Diaph act CS,G6PDH CS,WT yeast gro inh,L major viab,Diaph inh CS
O=C1NC(NS(=O)(=O)c2ccc(Cl)cc2)(C(F)(F)F)C(=O)N1Cc1cccnc1 (stereo not drawn),.,.,.,.,.
COc1cc(C)c(Br)cc1S(=O)(=O)N1CCCC1,.,.,.,.,.
COC(=O)c1ccc(NC(=O)CSC2=NC(=O)C(c3ccccc3)C(=O)N2)cc1 (stereo not drawn),.,.,.,52.7,.
Cn1c(-c2ccccc2)c(C(=O)CCl)c2ccccc21,.,.,.,98,.
Cc1ncc([N+](=O)[O-])n1Cc1ccccc1,.,.,.,73.4,.
CN1\C(=C/C=C/C=C/C=[N+](C)C)C(C)(C)c2ccccc21,.,.,92,98,.
COc1cc(/C=C2/C(=O)N(c3ccccc3)N=C2C)ccc1OS(=O)(=O)c1ccccc1,.,.,.,87.4,.
COc1ccccc1NC(=O)CC1COc2ccccc2O1 (stereo not drawn),.,.,.,.,.
O=C(CN(C1CCCCC1)S(=O)(=O)c1ccc(Cl)cc1)N1CCOCC1,.,.,.,.,.
CNCCCC1Sc2ccccc2Oc2ccccc21 (stereo not drawn),.,.,.,100,.
COc1ccc2cc(/C=N/NC(=O)CN(c3ccccc3C)S(=O)(=O)c3ccccc3)c(Cl)nc2c1,.,.,.,.,.
Cc1ccc2cc(CN(CCN(C)C)C(=O)Nc3ccc(Cl)cc3)c(=O)[nH]c2c1,/,.,.,.,/
COc1cccc(NC(=O)N2CCCC2C(=O)NCc2ccccc2F)c1 (stereo not drawn),.,.,.,.,.
CCCNC(=S)N1CC2(C)CN(C(=O)C(=O)OC)CC(C)(C1)C2=O,.,.,.,.,.
COc1ccc(CNC(=O)COC(=O)c2ccccc2C(=O)c2ccccc2)cc1,.,.,.,.,.
O=c1oc2cc(Oc3c([N+](=O)[O-])cc(C(F)(F)F)cc3[N+](=O)[O-])ccc2c2c1CCCC2,.,.,62,.,.
O=C(Nc1cccc(Cl)c1Cl)c1ccc(-c2ccccc2)cc1,.,.,.,.,.
COc1ccc(OC)c(NC(=O)CSc2nnc(C3CCCCC3)n2-c2ccccc2)c1,.,.,.,.,.
CCOc1ccc(C2C(C(=O)c3cccs3)=C(O)C(=O)N2Cc2cccnc2)cc1OC (stereo not drawn),.,.,.,.,.
O=C(CN1CCCCCCC1)NC(=O)NC1CCCCC1,.,.,.,58,.
CCOc1ccc(/C=C(/NC(=O)c2ccccc2Cl)C(=O)O)cc1,.,.,.,.,.
CCC(Sc1nc2cc3c(cc2c(=O)n1Cc1ccco1)OCO3)C(=O)Nc1cccc(OC)c1 (stereo not drawn),.,.,.,96,.
CCCCNCCCOc1cc(Cl)ccc1Cl,.,.,.,98,.
CCN1C(=O)C(CC(=O)Nc2ccc(F)cc2)N(Cc2ccc3c(c2)OCO3)C1=S (stereo not drawn),.,.,.,.,.
O=S1(=O)Nc2c(ccc3cccnc23)-c2ccccc21,.,.,.,99,.
SMILES,Diaph act CS,G6PDH CS,WT yeast gro inh,L major viab,Diaph inh CS
COc1cccc(C(=O)Oc2c(Br)cc(Br)cc2/C=N/NC(=O)c2cc(C)[nH]n2)c1,.,.,.,78.1,.
O=C1CC(NN2CCCCC2)C(=O)N1c1ccccc1 (stereo not drawn),.,.,.,.,.
CCC(C(=O)O)n1nc(-c2ccccc2)c2cc(Cl)ccc21 (stereo not drawn),.,.,.,.,.
O=C(NCc1cccnc1)C(=O)NCC1OCCN1S(=O)(=O)c1ccc(Cl)cc1 (stereo not drawn),.,.,.,.,.
CCOc1ccc(C(C)NC(=S)NC2CCCCC2)cc1 (stereo not drawn),.,.,73,.,.
Cc1cc(C)n(-c2nc(N(c3ccccc3)c3ccccc3)nc(-n3nc(C)cc3C)n2)n1,.,.,.,54.1,.

# Compound activity deposited in PubChem by several laboratories.
